Active and inactive are the calls of the source. The calls are words filed in the database; no cut-off is given here.
What was measured:
[1] = target: T1, Cathepsin B (Homo sapiens, UniProt P07858); test: Non-competitive inhibition of recombinant human cathepsin B endopeptidase activity assessed as inhibitory constant for enzyme-inhibitor complex using Z-Arg-Arg-AMC as substrate in presence of pH 6 phosphate buffer by fluorescence assay
[2] = target: T1, Cathepsin B; test: Mixed inhibition of recombinant human cathepsin B exopeptidase activity assessed as inhibitory constant for enzyme-inhibitor complex using Abz-Gly-Ile-Val-Arg-Ala-Lys(Dnp)-OH as substrate in presence of pH 5 acetate buffer by fluorescence assay
[3] = target: T1, Cathepsin B; test: Mixed inhibition of recombinant human cathepsin B exopeptidase activity assessed as inhibitory constant for enzyme-substrate-inhibitor complex using Abz-Gly-Ile-Val-Arg-Ala-Lys(Dnp)-OH as substrate in presence of pH 5 acetate buffer by fluorescence assay
[4] = target: T1, Cathepsin B; test: Non-competitive inhibition of recombinant human cathepsin B endopeptidase activity assessed as inhibitory constant for enzyme-substrate-inhibitor complex using Z-Arg-Arg-AMC as substrate in presence of pH 6 phosphate buffer by fluorescence assay
[5] = target: T1, Cathepsin B; test: Mixed inhibition of recombinant human cathepsin B endopeptidase activity assessed as inhibitory constant for enzyme-inhibitor complex using Z-Arg-Arg-AMC as substrate in presence of pH 6 phosphate buffer by fluorescence assay
[6] = target: T1, Cathepsin B; test: Mixed inhibition of recombinant human cathepsin B endopeptidase activity assessed as inhibitory constant for enzyme-substrate-inhibitor complex using Z-Arg-Arg-AMC as substrate in presence of pH 6 phosphate buffer by fluorescence assay
[7] = target: T1, Cathepsin B; test: Uncompetitive inhibition of recombinant human cathepsin B endopeptidase activity assessed as inhibitory constant for enzyme-substrate-inhibitor complex using Z-Arg-Arg-AMC as substrate in presence of pH 6 phosphate buffer by fluorescence assay
[8] = target: T1, Cathepsin B; test: Competitive inhibition of recombinant human cathepsin B endopeptidase activity assessed as inhibitory constant for enzyme-inhibitor complex using Z-Arg-Arg-AMC as substrate in presence of pH 4.5 acetate buffer by fluorescence assay
Method in brief: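 Recombinant cathepsin B endopeptidase activity assayed with the small substrate Z-Arg-Arg-AMC at pH 4.5. Acidic conditions chosen to shift the enzyme toward the closed (exopeptidase) conformation. Ki reported.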

[9] = target: T1, Cathepsin B; test: Inhibition of cathepsin B in human MCF-10A neoT cells assessed as proteolysis of extracellular membrane by measuring decrease in extracellular degradation of DQ-collagen 4 at 5 uM incubated for 6 hrs measured for 2 hrs by fluorescence based spectrofluorimetric assay relative to control; format: cell-based
Method in brief: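 MCF-10A neoT cells (5 × 10⁴) incubated with DQ-collagen IV in the presence of compound or DMSO. Extracellular degradation product read by spectrofluorimetry. Mean of n = 3, six replicates per experiment.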

[10] = target: T1, Cathepsin B; test: Inhibition of cathepsin B in human MCF-10A neoT cells assessed as proteolysis of extracellular membrane by measuring decrease in intracellular degradation of DQ-collagen 4 at 50 uM incubated for 2 hrs followed by DQ-collagen addition measured for 2 hrs by propidium iodide staining based flow cytometry relative to control; format: cell-based
Method in brief: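 MCF-10A neoT cells (6 × 10⁴) treated with compound or DMSO. Intracellular DQ-collagen IV degradation measured by flow cytometry, with unlabeled cells as background. Reduction expressed versus DMSO. Mean of n = 3, run in duplicate.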

[11] = system: MCF-10A-neoT; test: Cytotoxicity against human MCF10AneoT cells assessed as decrease in cell viability after 72 hrs by MTS assay; format: cell-based
[12] = system: U-87 MG; test: Cytotoxicity against human U87MG cells assessed as decrease in cell viability after 72 hrs by MTS assay; format: cell-based; conditions: u-87mg atcc
[13] = target: T1, Cathepsin B; test: Non-competitive inhibition of recombinant human cathepsin B exopeptidase activity assessed as inhibitory constant for enzyme-inhibitor complex using Abz-Gly-Ile-Val-Arg-Ala-Lys(Dnp)-OH as substrate in presence of pH 5 acetate buffer by fluorescence assay
[14] = target: T1, Cathepsin B; test: Non-competitive inhibition of recombinant human cathepsin B exopeptidase activity assessed as inhibitory constant for enzyme-substrate-inhibitor complex using Abz-Gly-Ile-Val-Arg-Ala-Lys(Dnp)-OH as substrate in presence of pH 5 acetate buffer by fluorescence assay
[15] = system: MCF-10A-neoT; test: Antiinvasive activity against human MCF10AneoT cells at 5 uM incubated for 1 hr measured every 15 mins for 72 hrs by real time xCELLigence assay relative to control; format: functional
Method in brief: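 MCF-10A neoT cells (3 × 10⁴) seeded on Matrigel-coated (1 mg/mL) upper compartments of CIM-plates. Compound or DMSO (0.05%) added to growth medium in both upper and lower compartments. Invasion followed by impedance (cell index) for 72 h. Slopes (1/h) between 4 and 14 h converted to percentage invasion versus DMSO. Means of n = 2, each run in triplicate.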

[16] = target: T2, Pro-cathepsin H (Homo sapiens, UniProt P09668); test: Non-competitive inhibition of human liver cathepsin H assessed as inhibitory constant for enzyme-inhibitor complex using R-AMC as substrate in presence of pH 6 phosphate buffer by fluorescence assay
T2 sequence (P09668 whole entry): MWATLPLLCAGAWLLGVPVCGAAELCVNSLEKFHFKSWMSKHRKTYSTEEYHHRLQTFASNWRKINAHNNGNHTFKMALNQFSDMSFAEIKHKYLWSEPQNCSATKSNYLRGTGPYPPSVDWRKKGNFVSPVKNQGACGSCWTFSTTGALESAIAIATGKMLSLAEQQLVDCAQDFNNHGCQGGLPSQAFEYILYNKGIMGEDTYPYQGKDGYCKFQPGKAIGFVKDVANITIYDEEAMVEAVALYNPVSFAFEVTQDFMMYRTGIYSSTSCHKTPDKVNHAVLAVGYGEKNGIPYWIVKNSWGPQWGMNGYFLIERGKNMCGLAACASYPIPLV

[17] = target: T2, Pro-cathepsin H; test: Non-competitive inhibition of human liver cathepsin H assessed as inhibitory constant for enzyme-substrate-inhibitor complex using R-AMC as substrate in presence of pH 6 phosphate buffer by fluorescence assay
[18] = target: Procathepsin L (Homo sapiens, UniProt P07711); test: Competitive inhibition of recombinant human cathepsin L expressed in Escherichia coli assessed as inhibitory constant for enzyme-inhibitor complex using Z-FR-AMC as substrate in presence of pH 6 phosphate buffer by fluorescence assay
Sequence of Procathepsin L (P07711 whole entry): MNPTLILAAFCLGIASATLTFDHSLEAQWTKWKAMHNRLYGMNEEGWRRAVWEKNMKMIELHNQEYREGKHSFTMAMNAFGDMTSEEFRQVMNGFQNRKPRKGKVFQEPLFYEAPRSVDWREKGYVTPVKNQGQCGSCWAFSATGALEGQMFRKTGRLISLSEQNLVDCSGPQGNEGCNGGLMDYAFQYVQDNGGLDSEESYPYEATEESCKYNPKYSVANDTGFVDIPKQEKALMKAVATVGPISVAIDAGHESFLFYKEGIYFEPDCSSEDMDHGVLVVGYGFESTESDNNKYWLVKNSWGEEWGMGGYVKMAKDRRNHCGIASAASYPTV

Structure (SMILES) | Ki [2] | Ki [3] | Ki [5] | Ki [6] | inhibition [10] | Ki [13] | Ki [14] | also measured
COCCCOc1cc(-c2ccc([N+](=O)[O-])c3cccnc23)ccc1OC | 118 µM | 22 µM | – | – | – | – | – | Ki [1]: 323 µM; Ki [4]: 323 µM
CN(CC#N)C(=O)c1ccc2c([N+](=O)[O-])cc([N+](=O)[O-])c(O)c2n1 | 257 µM | 109 µM | 341 µM | 122 µM | – | – | – | –
N#CCN(Cc1ccccc1)C(=O)c1ccc2c([N+](=O)[O-])cc([N+](=O)[O-])c(O)c2n1 | 154 µM | 35 µM | – | – | inactive | – | – | Ki [7]: 9 µM; Ki ([8]; read-out: Ki): 163 µM; inhibition [9]: Active; Activity [11]: Non-Toxic; Activity [12]: Non-Toxic
CN(CC#N)C(=O)c1ccc2c([N+](=O)[O-])ccc(O)c2n1 | – | – | 102 µM | 263 µM | – | 205 µM | 205 µM | –
N#CCNC(=O)c1ccc2c([N+](=O)[O-])cc([N+](=O)[O-])c(O)c2n1 | 201 µM | 34 µM | – | – | – | – | – | Ki [1]: 160 µM; Ki ([8]; read-out: Ki): 29 µM; Ki [4]: 160 µM
CCCNC(=O)[C@H]1O[C@@H]1C(=O)N[C@H](C(=O)N1CCC[C@H]1C(=O)O)[C@@H](C)CC | – | – | – | – | inactive | – | – | Activity [15]: 40%
COCCN(CC1CCN(Cc2nc3ccccc3s2)CC1)C(=O)c1cc([N+](=O)[O-])c2cccnc2c1O | – | – | 200 µM | 41 µM | – | 181 µM | 181 µM | –
N#CC1(NC(=O)c2cc([N+](=O)[O-])c3cccnc3c2O)CC1 | – | – | – | – | 15% | 185 µM | 185 µM | Ki [7]: 124 µM; Ki [8]: Not Active; inhibition [9]: Active; Ki [16]: 329 µM; Ki [17]: 329 µM; Ki [18]: 195 µM; Activity [15]: 70%; Activity [11]: Non-Toxic; Activity [12]: Non-Toxic
CCCNC(=O)[C@H]1O[C@@H]1C(=O)N[C@H](C(=O)N1CCC[C@H]1C(=O)OC)[C@@H](C)CC | – | – | – | – | Active | – | – | –
N#CCNC(=O)c1ccc2c([N+](=O)[O-])ccc(O)c2n1 | – | – | 180 µM | 116 µM | – | 190 µM | 190 µM | –
